The values below come from publication PMC3677025 (Pharmacological research : the official journal of the …, 2012).

Assay [1] has as its system EphB2. In words: ELISA, ephrin-B2 AP binding to immobilized EphB2 Fc. Particulars: concentrations up to 200 μM. The gist of the method:
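Eph receptor Fc fusions were immobilized at 1 μg/ml in TBST on protein A-coated wells. Diluted ephrin AP fusion supernatant from transiently transfected HEK293 cells was added for 2 h with or without test compound; for IC50 it was at approximately 0.01 nM. Bound AP was read with p-nitrophenylphosphate, minus Fc-only background. IC50 came from a variable-slope log(inhibitor)–response fit, bottom constrained to 0.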
(In an ELISA, binding on a coated surface is turned into a signal by an enzyme label.)

In assay [2] the test system is EphA4 ephrin-binding domain mutants. In words: Wild-type and mutant EphA4 AP binding to immobilized ephrin-A5 Fc. Particulars: EphA4 AP mutants vs wild-type. Further details: species or system human. The method in brief: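 Wild-type and point-mutant human EphA4 ephrin-binding domains fused to alkaline phosphatase were added at 0.01 nM final to wells precoated with protein A and ephrin-A5 Fc, with or without test compound. Bound AP was read with p-nitrophenylphosphate. IC50 values from 2–3 separate experiments were compared with wild-type by one-way ANOVA and Dunnett's post-hoc test.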

The target of the next assay is EphA4 (Mus musculus, UniProt Q03137). In words: Ephrin-A5 Fc-induced EphA4 tyrosine phosphorylation in HT22 cells. The assay is classed as cell-based. Particulars: read-out: IC50, EphA4 tyrosine phosphorylation, 0.5 μg/mL ephrin-A5 Fc, ELISA. The method in brief:
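HT22 cells at ~70% confluency were serum-starved 1 h, given test compound (final DMSO ≤0.4%) for 15 min, then ephrin-A5 Fc for 20 min with compound still present. After modified RIPA lysis, phospho and total EphA4 were read by capture ELISA (anti-phosphotyrosine 1:500; cytoplasmic anti-EphA4 1:1,000), with ABTS at A405. Values were normalized to ephrin-only cells; IC50 came from 3–9 measurements.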

The target of another assay is T1, EphB4 (Mus musculus, UniProt P54761).
T1 sequence (P54761 16-987): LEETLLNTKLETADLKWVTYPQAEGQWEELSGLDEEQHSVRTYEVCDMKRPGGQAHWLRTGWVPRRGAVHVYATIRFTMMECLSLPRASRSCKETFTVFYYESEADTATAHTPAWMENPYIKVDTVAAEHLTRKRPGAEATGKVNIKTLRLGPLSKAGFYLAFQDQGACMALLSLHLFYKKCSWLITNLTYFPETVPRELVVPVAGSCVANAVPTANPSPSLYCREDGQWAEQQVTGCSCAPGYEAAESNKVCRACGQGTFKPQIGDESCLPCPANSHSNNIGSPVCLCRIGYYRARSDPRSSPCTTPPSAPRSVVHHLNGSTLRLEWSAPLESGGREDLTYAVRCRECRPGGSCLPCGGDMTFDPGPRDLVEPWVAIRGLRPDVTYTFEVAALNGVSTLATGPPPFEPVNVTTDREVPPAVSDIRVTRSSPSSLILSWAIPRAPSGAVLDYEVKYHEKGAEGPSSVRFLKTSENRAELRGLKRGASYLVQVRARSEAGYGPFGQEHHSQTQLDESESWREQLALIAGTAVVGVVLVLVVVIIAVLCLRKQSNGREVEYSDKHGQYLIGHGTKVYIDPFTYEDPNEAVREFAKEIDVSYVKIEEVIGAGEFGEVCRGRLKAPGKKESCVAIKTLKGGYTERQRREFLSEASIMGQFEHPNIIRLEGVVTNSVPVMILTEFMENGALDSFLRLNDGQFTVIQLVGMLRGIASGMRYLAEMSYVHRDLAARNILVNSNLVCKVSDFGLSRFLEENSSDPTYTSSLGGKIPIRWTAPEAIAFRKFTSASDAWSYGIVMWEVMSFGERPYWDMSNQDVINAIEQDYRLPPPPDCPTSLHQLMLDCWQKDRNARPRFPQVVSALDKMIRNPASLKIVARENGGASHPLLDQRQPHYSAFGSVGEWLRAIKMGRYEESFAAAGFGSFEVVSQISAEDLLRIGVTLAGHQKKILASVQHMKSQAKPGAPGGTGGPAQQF
In words: Ephrin-B2 Fc-induced EphB4 tyrosine phosphorylation in B16 melanoma cells. The assay is classed as cell-based. To be noted: relative to EphA2 and EphA4. The method in brief:
(§1)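 Cells were serum-starved 1–2 h and pretreated 15 min with test compound (DMSO ≤0.4% final). They were then stimulated 20 min with compound present: COS cells with 0.8 μg/mL ephrin-B2 Fc, and B16 melanoma cells with 1.5 μg/mL anti-Fc-preclustered ephrin-B2 Fc, or Fc control. Lysates were made in modified RIPA. EphB2 (COS; 7 μg antibody) or EphB4 (B16; 20 μg antibody) was immunoprecipitated, probed for phosphotyrosine, then reprobed for the receptor.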

In assay [3] the test system is EphB2. In words: Ephrin-B2 Fc-induced EphB2 tyrosine phosphorylation in COS cells. Format: cell-based. Particulars: relative to concentrations inhibiting other Eph receptors. The method in brief:
as §1

For a further assay, the system named is HUVECs. In words: Capillary-like tube formation assay, HUVECs on Matrigel. Particulars: 18 hours. Format: cell-based, human. The method in brief: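 HUVECs (2.3 × 10⁴) were seeded on Matrigel-precoated wells in complete HUVEC medium containing test compound or DMSO control and grown for 18 h. Polygons were counted from phase-contrast images, 2–4 pictures from each of 3–6 wells. Counts were compared with DMSO-only wells by one-way ANOVA with Dunnett's post-hoc test.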

“And” between values parts separate entries of the source, which are not always exact repeats. Identical values can stand only once.

Chain of EphA4 (Q03137 20-986): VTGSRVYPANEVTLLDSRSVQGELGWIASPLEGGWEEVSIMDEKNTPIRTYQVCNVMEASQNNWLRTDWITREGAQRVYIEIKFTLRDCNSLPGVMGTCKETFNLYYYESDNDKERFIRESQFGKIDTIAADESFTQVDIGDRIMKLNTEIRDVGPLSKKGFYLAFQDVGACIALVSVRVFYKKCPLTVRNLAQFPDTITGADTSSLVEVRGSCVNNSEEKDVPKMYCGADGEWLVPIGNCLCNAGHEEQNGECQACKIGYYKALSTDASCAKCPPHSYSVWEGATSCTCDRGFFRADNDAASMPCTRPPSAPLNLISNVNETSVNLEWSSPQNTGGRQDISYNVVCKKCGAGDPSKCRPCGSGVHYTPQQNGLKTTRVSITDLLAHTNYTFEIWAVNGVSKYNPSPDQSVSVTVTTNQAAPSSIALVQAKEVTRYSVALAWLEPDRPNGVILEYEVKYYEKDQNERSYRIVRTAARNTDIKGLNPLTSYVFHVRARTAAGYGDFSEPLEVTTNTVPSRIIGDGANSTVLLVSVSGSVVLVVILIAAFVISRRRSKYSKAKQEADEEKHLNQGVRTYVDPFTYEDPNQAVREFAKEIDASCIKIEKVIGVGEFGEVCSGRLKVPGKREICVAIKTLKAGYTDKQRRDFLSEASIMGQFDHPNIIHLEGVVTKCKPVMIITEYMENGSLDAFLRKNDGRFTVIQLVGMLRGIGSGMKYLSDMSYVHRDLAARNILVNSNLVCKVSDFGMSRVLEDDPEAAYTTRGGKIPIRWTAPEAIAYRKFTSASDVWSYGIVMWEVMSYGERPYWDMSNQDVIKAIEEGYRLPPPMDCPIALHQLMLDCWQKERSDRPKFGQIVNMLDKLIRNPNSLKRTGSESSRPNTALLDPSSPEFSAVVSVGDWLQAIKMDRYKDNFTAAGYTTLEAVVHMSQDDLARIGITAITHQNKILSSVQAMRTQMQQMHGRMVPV

As to `O=C(Oc1cc(O)cc2c1C[C@@H](OC(=O)c1cc(O)c(O)c(O)c1)[C@@H](c1cc(O)c(O)c(O)c1)O2)c1cc(O)c(O)c(O)c1` [epigallocatechin-3,5-digallate], the “inhibition of EphB2-ephrin interaction” value in the assay on EphB2 [1] is on record as “does not target”; in the assay on EphB2 [1] (listed as Epigallocatechin-3,5-digallate), “no inhibition”. Further, in assay [2], the “effect of other EphA4 mutations, such as D123A, on inhibitory activity” value is recorded as “did not detectably affect”. In addition, the IC50 at EphA4 is 190 µM and ~190 µM. Also, at EphB4, the “inhibition of EphB4 phosphorylation” value is recorded as “at higher concentrations”. Also, the “inhibition of EphB2 phosphorylation” value with EphB2 [3] is “at higher concentrations”. The values for the capillary-like tube formation result in the assay with HUVECs (20 μM to 200 μM) and with HUVECs (at 50 μM) were “dose-dependent inhibitory effect” and “inhibit”, respectively.
